Reference: ChEMBL document CHEMBL1141720, “A study of the structure-activity relationship of GABA(A)-benzodiazepine receptor bivalent ligands by conformational analysis with low temperature NMR and X-ray analysis” (Bioorg Med Chem, 2008)
pKi: −log10 of the molar value.

Experiments:
Type in all cases: cell-based
[1] = molecular target: T1, GABA-A receptor; alpha-1/beta-3/gamma-2 (Homo sapiens, UniProt P14867+P18507+P28472); assay: Displacement of [3H]flunitrazepam from human recombinant GABAA alpha-1-beta-3-gamma-2 receptor expressed in HEK293 cells
T1 sequence (P14867 whole entry): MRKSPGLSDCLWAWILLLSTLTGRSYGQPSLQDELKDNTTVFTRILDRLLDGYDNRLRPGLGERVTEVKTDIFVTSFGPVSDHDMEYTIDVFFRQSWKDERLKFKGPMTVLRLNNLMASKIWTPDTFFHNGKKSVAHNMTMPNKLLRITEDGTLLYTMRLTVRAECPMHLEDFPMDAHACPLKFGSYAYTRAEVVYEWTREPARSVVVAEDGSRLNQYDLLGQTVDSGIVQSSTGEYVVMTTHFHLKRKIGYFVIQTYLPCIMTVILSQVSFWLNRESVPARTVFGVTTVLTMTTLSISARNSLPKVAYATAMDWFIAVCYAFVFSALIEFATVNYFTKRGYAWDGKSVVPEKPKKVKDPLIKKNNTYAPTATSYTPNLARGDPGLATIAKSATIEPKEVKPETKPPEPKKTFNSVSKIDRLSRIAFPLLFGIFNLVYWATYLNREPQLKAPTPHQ
T1 sequence (P18507 whole entry): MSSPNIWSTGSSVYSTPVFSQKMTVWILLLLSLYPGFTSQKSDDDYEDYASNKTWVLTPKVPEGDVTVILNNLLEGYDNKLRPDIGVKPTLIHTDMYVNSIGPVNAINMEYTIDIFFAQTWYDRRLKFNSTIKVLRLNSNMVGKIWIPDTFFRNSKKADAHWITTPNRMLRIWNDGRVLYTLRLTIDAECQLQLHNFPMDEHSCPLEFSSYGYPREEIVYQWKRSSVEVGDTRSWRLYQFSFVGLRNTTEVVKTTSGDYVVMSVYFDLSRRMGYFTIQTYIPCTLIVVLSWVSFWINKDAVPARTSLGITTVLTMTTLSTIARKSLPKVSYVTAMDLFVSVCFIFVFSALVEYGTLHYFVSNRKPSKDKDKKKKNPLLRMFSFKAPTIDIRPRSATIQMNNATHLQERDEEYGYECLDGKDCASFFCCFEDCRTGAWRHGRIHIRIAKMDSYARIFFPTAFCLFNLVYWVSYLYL
T1 sequence (P28472 whole entry): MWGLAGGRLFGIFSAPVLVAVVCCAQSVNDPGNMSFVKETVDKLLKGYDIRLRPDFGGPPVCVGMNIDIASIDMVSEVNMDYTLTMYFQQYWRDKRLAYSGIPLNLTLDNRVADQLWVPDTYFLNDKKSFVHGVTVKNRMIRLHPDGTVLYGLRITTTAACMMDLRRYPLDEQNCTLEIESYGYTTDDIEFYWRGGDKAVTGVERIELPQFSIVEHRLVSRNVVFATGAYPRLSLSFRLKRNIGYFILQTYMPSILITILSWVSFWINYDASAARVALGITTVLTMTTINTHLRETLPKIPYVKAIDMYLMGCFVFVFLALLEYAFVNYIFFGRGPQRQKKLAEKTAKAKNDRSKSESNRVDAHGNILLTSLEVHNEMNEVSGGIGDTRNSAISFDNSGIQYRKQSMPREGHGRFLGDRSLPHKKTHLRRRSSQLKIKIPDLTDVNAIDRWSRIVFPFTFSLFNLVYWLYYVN
Method in brief: (§1)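 Membranes from the receptor-expressing cells were harvested in hypotonic 50 mM Tris-acetate, pH 7.4 at 4°C. They were incubated with [3H]flunitrazepam in 0.5 mL for 1 h at 4°C. Nonspecific binding was taken with 100 μM diazepam. Reactions were filtered onto 0.3% polyethyleneimine-treated GF/C filters, washed three times with ice-cold buffer, and counted by liquid scintillation. Protein was measured by Bio-Rad assay against a BSA standard.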

[2] = molecular target: T2, GABA-A receptor; alpha-5/beta-3/gamma-2 (Homo sapiens, UniProt P18507+P28472+P31644); assay: Displacement of [3H]flunitrazepam from human recombinant GABAA alpha-5-beta-3-gamma-2 receptor expressed in HEK293 cells; method in brief: as §1
T2 sequence (P18507 whole entry): T1 sequence (P18507 whole entry)
T2 sequence (P28472 whole entry): T1 sequence (P28472 whole entry)
T2 sequence (P31644 whole entry): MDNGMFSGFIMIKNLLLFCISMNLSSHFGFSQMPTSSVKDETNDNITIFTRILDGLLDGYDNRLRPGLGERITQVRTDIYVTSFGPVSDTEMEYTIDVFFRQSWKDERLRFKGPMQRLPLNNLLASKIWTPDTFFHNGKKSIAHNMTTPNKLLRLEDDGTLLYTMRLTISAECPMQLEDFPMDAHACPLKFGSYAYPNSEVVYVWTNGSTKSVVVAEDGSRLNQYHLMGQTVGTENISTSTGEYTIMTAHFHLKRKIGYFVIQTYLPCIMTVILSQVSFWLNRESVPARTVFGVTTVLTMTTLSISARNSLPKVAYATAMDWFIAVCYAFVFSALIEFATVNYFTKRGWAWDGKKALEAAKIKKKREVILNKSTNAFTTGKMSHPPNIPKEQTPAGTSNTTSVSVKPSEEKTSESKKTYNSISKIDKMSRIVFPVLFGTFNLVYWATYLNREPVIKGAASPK

[3] = molecular target: GABA-A receptor; alpha-6/beta-3/gamma-2 (Homo sapiens, UniProt P18507+P28472+Q16445); assay: Displacement of [3H]flunitrazepam from human recombinant GABAA alpha-6-beta-3-gamma-2 receptor expressed in HEK293 cells; method in brief: as §1
Chain of GABA-A receptor; alpha-6/beta-3/gamma-2 (Q16445 whole entry, one chain of several): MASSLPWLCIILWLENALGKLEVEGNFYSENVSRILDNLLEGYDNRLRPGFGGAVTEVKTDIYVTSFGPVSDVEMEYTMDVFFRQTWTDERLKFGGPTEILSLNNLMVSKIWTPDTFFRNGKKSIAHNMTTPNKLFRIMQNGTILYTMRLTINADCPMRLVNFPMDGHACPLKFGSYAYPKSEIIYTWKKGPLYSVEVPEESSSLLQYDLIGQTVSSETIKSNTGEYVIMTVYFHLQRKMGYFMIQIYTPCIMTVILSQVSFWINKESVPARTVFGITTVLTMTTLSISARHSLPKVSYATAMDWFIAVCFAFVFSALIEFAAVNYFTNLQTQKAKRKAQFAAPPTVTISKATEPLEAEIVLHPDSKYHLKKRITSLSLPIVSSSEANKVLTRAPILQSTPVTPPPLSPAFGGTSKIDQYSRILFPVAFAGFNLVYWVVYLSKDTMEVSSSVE

[4] = molecular target: T3, GABA-A receptor; alpha-2/beta-3/gamma-2 (Homo sapiens, UniProt P18507+P28472+P47869); assay: Displacement of [3H]flunitrazepam from human recombinant GABAA alpha-2-beta-3-gamma-2 receptor expressed in HEK293 cells; method in brief: as §1
T3 sequence (P18507 whole entry): T1 sequence (P18507 whole entry)
T3 sequence (P28472 whole entry): T1 sequence (P28472 whole entry)
T3 sequence (P47869 whole entry): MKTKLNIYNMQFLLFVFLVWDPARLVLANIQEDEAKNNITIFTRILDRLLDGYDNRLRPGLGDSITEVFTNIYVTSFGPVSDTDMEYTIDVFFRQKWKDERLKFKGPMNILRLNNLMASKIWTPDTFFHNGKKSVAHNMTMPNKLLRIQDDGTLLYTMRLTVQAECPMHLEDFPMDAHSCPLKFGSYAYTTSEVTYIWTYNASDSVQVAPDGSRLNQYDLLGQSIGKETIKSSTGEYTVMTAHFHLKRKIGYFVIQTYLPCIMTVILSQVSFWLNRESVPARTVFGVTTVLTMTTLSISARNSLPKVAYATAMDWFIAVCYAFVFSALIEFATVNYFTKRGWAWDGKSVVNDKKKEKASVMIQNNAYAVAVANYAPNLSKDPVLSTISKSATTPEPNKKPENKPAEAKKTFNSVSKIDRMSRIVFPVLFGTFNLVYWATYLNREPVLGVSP

[5] = molecular target: T4, Gamma-aminobutyric acid receptor subunit alpha-3 (Homo sapiens, UniProt P18507+P28472+P34903); assay: Displacement of [3H]flunitrazepam from human recombinant GABAA alpha-3-beta-3-gamma-2 receptor expressed in HEK293 cells; method in brief: as §1
T4 sequence (P34903 whole entry): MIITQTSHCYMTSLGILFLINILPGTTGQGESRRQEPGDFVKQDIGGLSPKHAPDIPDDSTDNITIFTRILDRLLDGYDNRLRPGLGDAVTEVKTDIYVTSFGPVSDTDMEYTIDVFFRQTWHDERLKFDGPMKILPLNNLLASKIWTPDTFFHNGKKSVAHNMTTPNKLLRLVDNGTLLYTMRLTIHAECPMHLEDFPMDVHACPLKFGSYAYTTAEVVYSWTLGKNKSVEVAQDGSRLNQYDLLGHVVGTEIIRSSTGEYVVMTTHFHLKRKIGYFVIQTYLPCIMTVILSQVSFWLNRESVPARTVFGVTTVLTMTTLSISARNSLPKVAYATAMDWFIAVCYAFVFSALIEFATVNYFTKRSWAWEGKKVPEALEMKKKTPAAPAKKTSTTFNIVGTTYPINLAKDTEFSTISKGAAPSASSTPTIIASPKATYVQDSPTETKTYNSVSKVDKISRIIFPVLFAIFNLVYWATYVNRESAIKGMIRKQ

[6] = molecular target: GABA A receptor alpha-4/beta-3/gamma-2 (Homo sapiens, UniProt P18507+P28472+P48169); assay: Displacement of [3H]flunitrazepam from human recombinant GABAA alpha-4-beta-3-gamma-2 receptor expressed in HEK293 cells; method in brief: as §1
Chain of GABA A receptor alpha-4/beta-3/gamma-2 (P48169 whole entry, one chain of several): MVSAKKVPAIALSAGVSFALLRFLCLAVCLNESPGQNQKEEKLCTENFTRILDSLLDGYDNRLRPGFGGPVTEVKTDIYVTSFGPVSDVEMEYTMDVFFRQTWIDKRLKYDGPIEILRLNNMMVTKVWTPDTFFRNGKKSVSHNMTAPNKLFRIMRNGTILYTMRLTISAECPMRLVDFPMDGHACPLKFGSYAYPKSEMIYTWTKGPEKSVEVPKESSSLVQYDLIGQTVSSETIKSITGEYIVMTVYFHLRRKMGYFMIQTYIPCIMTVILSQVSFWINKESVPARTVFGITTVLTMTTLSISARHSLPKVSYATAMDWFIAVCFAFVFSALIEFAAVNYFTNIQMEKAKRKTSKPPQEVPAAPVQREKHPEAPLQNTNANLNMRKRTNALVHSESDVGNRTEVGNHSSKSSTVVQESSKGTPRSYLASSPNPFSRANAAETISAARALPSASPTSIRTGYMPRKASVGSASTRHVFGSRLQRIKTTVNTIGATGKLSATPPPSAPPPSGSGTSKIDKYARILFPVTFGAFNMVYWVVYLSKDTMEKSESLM

Row | Compound | pKi [1] | pKi [2] | pKi [3] | pKi [4] | pKi [5] | pKi [6]
1 | C#Cc1ccc2c(c1)C(=O)N(C)Cc1c(C(=O)OCCCCCOC(=O)c3ncn4c3CN(C)C(=O)c3cc(C#C)ccc3-4)ncn1-2 | 6.64 | 8.27 | 7.27 | 6.18 | 5.57 | –
2 | C#Cc1ccc2c(c1)C(=O)N(C)Cc1c(C(=O)OCOCOC(=O)c3ncn4c3CN(C)C(=O)c3cc(C#C)ccc3-4)ncn1-2 | 5.42 | 7.12 | – | 5.57 | 5.73 | –
3 | CCc1ccc2c(c1)C(=O)N(C)Cc1c(C(=O)OCCCOC(=O)c3ncn4c3CN(C)C(=O)c3cc(CC)ccc3-4)ncn1-2 | 5.73 | 7.00 | 5.30 | 5.33 | 5.07 | –
4 | C#Cc1ccc2c(c1)C(c1ccccc1)=NCc1c(C(=O)OCCOCCOC(=O)c3ncn4c3CN=C(c3ccccc3)c3cc(C#C)ccc3-4)ncn1-2 | 6.34 | 5.30 | 5.30 | 5.30 | – | –
5 | C#Cc1ccc2c(c1)C(c1ccccc1)=NCc1c(C(=O)OCCCOC(=O)c3ncn4c3CN=C(c3ccccc3)c3cc(C#C)ccc3-4)ncn1-2 | 6.63 | 6.71 | < 5.30 | 8.13 | 6.57 | < 5.30
6 | C#Cc1ccc2c(c1)C(=O)N(C)Cc1c(C(=O)OCC)ncn1-2 | – | – | – | – | – | 8.28
